This note sets out measurements from ChEMBL document CHEMBL5033990, “Novel Aryl-Substituted Pyrimidones as Inhibitors of 3-Mercaptopyruvate Sulfurtransferase with Antiproliferative Efficacy in Colon Cancer” (J Med Chem, 2021).

Test [1] is described as follows: Inhibition of GYY4137-induced H2S release assessed as H2S-induced fluorescence signal at 300 uM measured after 2 hrs by AzMC probe based fluorescence analysis. The test is classed as functional. The arrangement: scale not given: the % may be the effect or the level left. In a few lines: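 H2S scavenging/interference check in 50 mM Tris-HCl pH 8: compound at 300 μM with 100 μM AzMC and 5 mM GYY4137 as nonenzymatic H2S donor. Fluorescence read kinetically for 2 h at 37 °C (ex 365/em 450 nm). Signal loss above 20% flagged as potential scavenger/interferer.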

Test [2] is described as follows: Inhibition of recombinant human 3-MST expressed in Escherichia coli assessed as inhibition of H2S generation using 3-MP as substrate preincubated with enzyme for 1 hr followed by incubation with substrate for 1 hr by AzMC probe based fluorescence analysis. A digest of the protocol: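 Same 3-MST/3-MP/AzMC assay, 1 h preincubation then 1 h kinetic read, at 3, 10, 30, 100 and 300 μM (final DMSO 0.3%). Run for compounds inhibiting at least 60% at 100 μM. Three experiments in triplicate. IC50 from nonlinear fit of data taken between min 20 and 40 of the 60 min read.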

Test [3] deals with Cystathionine gamma-lyase (Homo sapiens) (UniProt P32929). Put plainly: Inhibition of human full length CSE using L-cysteine as substrate at 30 to 300 uM preincubated with enzyme for 1 hr followed by substrate and PLP addition for 2 hrs by AzMC probe based fluorescence analysis. The settings on record: dose 30-300 µM, time 3.0 hrs. In a few lines: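 Human full-length CSE, 2 μg/well, preincubated 1 h with compound at 30 or 300 μM. Then added 5 μM PLP and 2 mM L-cysteine. AzMC fluorescence read kinetically for 2 h at 37 °C. Substrate background subtracted; percent of control, at least three replicates.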
Cystathionine gamma-lyase (Homo sapiens), sequence (P32929 whole entry): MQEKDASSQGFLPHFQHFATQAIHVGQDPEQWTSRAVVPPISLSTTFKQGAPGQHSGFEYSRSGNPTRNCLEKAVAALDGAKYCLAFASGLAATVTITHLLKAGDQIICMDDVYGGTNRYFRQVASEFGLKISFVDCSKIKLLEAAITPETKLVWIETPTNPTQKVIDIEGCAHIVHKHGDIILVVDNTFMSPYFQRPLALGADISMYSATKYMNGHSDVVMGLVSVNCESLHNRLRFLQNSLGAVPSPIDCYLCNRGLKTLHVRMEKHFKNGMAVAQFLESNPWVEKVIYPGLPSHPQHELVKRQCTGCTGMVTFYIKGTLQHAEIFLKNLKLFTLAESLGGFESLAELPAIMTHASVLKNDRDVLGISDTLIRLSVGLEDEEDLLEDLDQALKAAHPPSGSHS

For test [4], the system named is MC-38. Put plainly: Antiproliferative activity against mouse MC38 cells assessed as inhibition of cell proliferation measured after 24 hrs by MTT assay. The test is classed as functional, cell-based. The settings on record: MC-38, 24 h.
Test [5] deals with T1, Cystathionine beta-synthase (Homo sapiens) (UniProt P35520).
T1 sequence (whole entry): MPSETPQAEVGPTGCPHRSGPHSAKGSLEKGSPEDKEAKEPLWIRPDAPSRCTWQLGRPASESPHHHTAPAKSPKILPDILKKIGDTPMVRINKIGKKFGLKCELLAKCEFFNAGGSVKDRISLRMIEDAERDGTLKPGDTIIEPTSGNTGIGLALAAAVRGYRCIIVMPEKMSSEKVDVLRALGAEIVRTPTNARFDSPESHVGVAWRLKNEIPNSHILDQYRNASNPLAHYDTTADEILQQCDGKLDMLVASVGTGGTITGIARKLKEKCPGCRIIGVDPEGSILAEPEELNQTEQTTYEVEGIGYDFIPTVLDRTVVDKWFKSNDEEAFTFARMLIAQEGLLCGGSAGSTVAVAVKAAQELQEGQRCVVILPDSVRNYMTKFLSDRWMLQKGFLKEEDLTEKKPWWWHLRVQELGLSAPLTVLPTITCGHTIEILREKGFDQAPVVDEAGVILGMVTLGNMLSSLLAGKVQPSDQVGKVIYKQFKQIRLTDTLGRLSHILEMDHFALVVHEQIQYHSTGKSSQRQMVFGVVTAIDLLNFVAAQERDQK
The experiment in a line: Inhibition of human full length CBS using L-cysteine and L-homocysteine as substrate at 30 to 300 uM preincubated with enzyme for 1 hr followed by substrate, PLP and SAM addition for 2 hrs by AzMC probe based fluorescence analysis. As to conditions: dose 30-300 µM, time 3.0 hrs. A digest of the protocol:
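Human full-length CBS, 0.5 μg/well, preincubated 1 h with compound at 30 or 300 μM. Then added 5 μM PLP, 2 mM L-cysteine, 2 mM L-homocysteine and 500 μM SAM. AzMC fluorescence read kinetically for 2 h at 37 °C. Substrate background subtracted; percent of control, at least three replicates.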

For test [6], the system named is CT26. The experiment in a line: Antiproliferative activity against mouse CT26 cells assessed as inhibition of cell proliferation measured after 48 hrs by IncuCyte live-cell imaging assay. Type of test: functional, cell-based. As to conditions: CT26, 48 h.
The test system of test [7] is CT26. The experiment in a line: Antiproliferative activity against mouse CT26 cells assessed as inhibition of cell proliferation measured after 24 hrs by MTT assay. The test is classed as functional, cell-based. The settings on record: CT26, 24 h.
Another test concerns MC38. The experiment in a line: Inhibition of 3-MST in mouse MC38 cells assessed as inhibition of H2S generation at 300 uM incubated for 4 hrs by AzMC probe based fluorescence analysis. Type of test: cell-based. In a few lines:
(§1)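 Cells seeded at 60,000/well in 8-well chambers and allowed to adhere overnight. Exposed to 300 μM compound for 4 h, then supernatant replaced with 1 mM AzMC in HBSS plus glucose for 1 h. Fluorescence imaged by microscopy; mean pixel intensity expressed as percent of control.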

The test system of test [8] is CT26. Put plainly: Inhibition of 3-MST in mouse CT26 cells assessed as inhibition of H2S generation at 300 uM incubated for 4 hrs by AzMC probe based fluorescence analysis. Type of test: cell-based. In a few lines: as §1
The test system of test [9] is MC-38. Put plainly: Antiproliferative activity against mouse MC38 cells assessed as inhibition of cell proliferation measured after 48 hrs by IncuCyte live-cell imaging assay. The test is classed as functional, cell-based. As to conditions: MC-38, 48 h.
Test [10] concerns MC-38. Put plainly: Antiproliferative activity against mouse MC38 cells assessed as inhibition of cell proliferation upto 300 uM measured after 24 hrs by MTT assay. As to conditions: dose microM <=300, time 24.0 hrs. Type of test: functional, cell-based. A digest of the protocol:
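CT26 or MC38 cells in high-glucose DMEM with 10% FBS and penicillin/streptomycin, 37 °C, 5% CO2. Seeded at 10,000 cells/well and treated after 1 h adherence at 3, 10, 30, 100 and 300 μM (final DMSO 0.5%). After 24 h, medium replaced by 2 mg/mL MTT in PBS for 3 h. Formazan dissolved in DMSO, absorbance read at 590 nm minus 690 nm. Expressed as percent of control; three experiments in triplicate.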

Test [11] relates to MC-38. The experiment in a line: Antitumor activity against mouse MC38 cells xenografed in C57BL/6 mouse assessed as reduction in tumor growth at 20 mg/kg, ip administered daily for 2 weeks by caliper analysis. Type of test: functional, organism-based.
In a further test the test system is Mus musculus. Put plainly: Antitumor activity against mouse MC38 cells xenografed in C57BL/6 mouse assessed as euthanasia rate at 20 mg/kg, ip administered daily for 2 weeks and measured on day 32 (reference value: 75%). Type of test: functional, MC-38. The settings on record: time 32 day.

A word on the IC50: it is the concentration that gives 50% inhibition.

Calls of active or inactive are those of the source. The calls are words filed in the database; no cut-off is given here.

`Cc1cc(O)nc(SCC(=O)c2ccc(O)c(O)c2)n1`: the Activity in test [1] was under 80%. In addition, the IC50 in [2] was 15.6 µM.

In the case of `Cc1cc(=O)[nH]c(SCC(=O)c2ccc(O)c(I)c2)n1`, the Activity in test [1] is under 80%. Further, the IC50 in test [2] was 16.9 µM.

In the case of `Cc1cc(=O)[nH]c(SCC(=O)c2ccc3ncccc3c2)n1`, the inhibition result in test [3] was “Active”. For the same compound, in test [2], the IC50 was found to be 16.1 µM.

For `CC(=O)Nc1ccc(C(=O)CSc2nccc(O)n2)cc1`, the inhibition result in test [3] and in [5] was “inactive” each time. The IC50 with MC-38 [4] is over 1000 µM; in [2] it was 14.4 µM; with CT26 [6], over 1000 µM; with CT26 [7], 475 µM; with MC-38 [9] it was over 1000 µM. Besides, the inhibition entry in the test with MC38 and in the test with CT26 [8] was “Active” each time. The result with MC-38 [10] was inactive.

For `O=C(CSc1nccc(=O)[nH]1)c1ccc2ncccc2c1`, in test [1], the Activity was under 80%. In addition, the IC50 in test [2] was determined as 15.5 µM.

On to `O=C(CSc1nccc(=O)[nH]1)c1ccc(O)c(I)c1`, for which the Activity in test [1] was under 80%. Also, the IC50 in test [2] worked out at 14.2 µM.

For the compound `CC(=O)Nc1ccc(C(=O)CSc2nc(C)cc(O)n2)cc1`, the inhibition result in [3] and in [5] was “inactive” throughout. Also, the half-maximal inhibitory concentration (IC50) was over 1000 µM in the test on MC-38 [4]; 9.9 µM in test [2]; over 1000 µM in the test with CT26 [6]; over 1000 µM with CT26 [7]; over 1000 µM in the test on MC-38 [9]. Also, the inhibition result in the test with MC38 and with CT26 [8] was “Active” throughout. Further, the result in the test with MC-38 [10] was inactive.

Turning to `O=C(CSc1nccc(=O)[nH]1)c1ccc(O)c(Cl)c1`, the Activity in test [1] was under 80%. Moreover, the half-maximal inhibitory concentration (IC50) in test [2] was determined as 18.8 µM.

For the compound `O=C(CSc1nccc(=O)[nH]1)c1cc(Cl)c(O)c(Cl)c1`, the Activity in test [1] was under 80%. Further, in test [2], the IC50 came out at 12.1 µM.

`Nc1c(Cl)cc(C(=O)CSc2nccc(=O)[nH]2)cc1Cl`: the Activity in [1] is under 80%. Besides, the IC50 in [2] was determined as 6.6 µM.

With `Cc1cc(=O)[nH]c(SCC(=O)c2ccc(O)c(F)c2)n1`, the Activity in test [1] is under 80%. Besides, in [2], the IC50 turned out to be 28 µM.

With `O=C(CSc1nccc(=O)[nH]1)c1ccc(O)cc1`, the inhibition entry in [3] is “Active”. The IC50 in test [2] amounted to 12.9 µM.

As to `O=C(CSc1nccc(=O)[nH]1)c1ccc(F)c2ccccc12`, the concentration for half-maximal inhibition (IC50) in test [2] amounted to 31.8 µM.

Consider `O=C(CSc1nccc(=O)[nH]1)c1ccc2ccccc2c1`, for which the inhibition entry in [3] and in test [5] was “inactive” throughout. Further, the IC50 in the test on MC-38 [4] was 340 µM; in test [2] it was 28.2 µM; in the test on CT26 [6], 150 µM; in the test on CT26 [7] it was 200 µM; in the test with MC-38 [9], 152 µM. Also, the inhibition result in the test on MC38 and in the test on CT26 [8] was “Active” each time.

For the compound `NC(=O)c1cc(C(=O)CSc2nccc(=O)[nH]2)ccc1O`, in test [1], the Activity is under 80%. Besides, in [2], the IC50 is 20.2 µM.

As to `O=C(CSc1nccc(=O)[nH]1)c1ccc(O)c(O)c1`, the Activity in [1] is under 80%. In addition, the IC50 in test [2] turned out to be 18.9 µM.

Regarding `Cc1cc(=O)[nH]c(SCC(=O)c2cc(O)cc(O)c2)n1`, the inhibition result in [3] and in test [5] was “inactive” in each case. Moreover, the IC50 in the test on MC-38 [4] was over 1000 µM; in [2], 23.6 µM; in the test on CT26 [6], over 1000 µM; in the test with CT26 [7] it was over 1000 µM; in the test with MC-38 [9] it was over 1000 µM. The inhibition entry with MC38 and in the test on CT26 [8] was “Active” throughout. The outcome in the test with MC-38 [10] was inactive.

Turning to `Cc1cc(=O)[nH]c(SCC(=O)c2ccc3ccccc3c2)n1`, the IC50 in test [2] was 22.6 µM.

As to `Cc1cc(=O)[nH]c(SCC(=O)c2ccc(O)c(Cl)c2)n1`, in test [1], the Activity is under 80%. Also, in test [2], the IC50 was 25.3 µM.

For `O=C(CSc1nccc(=O)[nH]1)c1cc(O)cc(O)c1`, the Activity in [1] was under 80%. Further, the 50% inhibitory concentration (IC50) in test [2] stood at 34.1 µM.

As for `Cc1cc(=O)[nH]c(SCC(=O)c2ccc3c(c2)OCO3)n1`, the inhibition result in test [3] and in test [5] was “inactive” in each case. The half-maximal inhibitory concentration (IC50) with MC-38 [4] is 367 µM; in test [2], 19.5 µM; with CT26 [6], 520 µM; in the test with CT26 [7] it was 502 µM; with MC-38 [9] it was 777 µM. Also, the inhibition result with MC38 and in the test with CT26 [8] was “Active” in each case. Also, the result in the test with MC-38 [10] was inactive.

For `Cc1cc(=O)[nH]c(SCC(=O)c2ccc(O)c(C(N)=O)c2)n1`, the Activity in test [1] was under 80%. For the same compound, the 50% inhibitory concentration (IC50) in test [2] was 21.3 µM.

Take `Cc1cc(O)nc(SCC(=O)c2ccc(O)cc2)n1`: the Activity in [1] was under 80%. The half-inhibitory concentration (IC50) in [2] worked out at 10.8 µM.

As for `Cc1cc(=O)[nH]c(SCC(=O)c2ccc(F)c3ccccc23)n1`, the IC50 in test [2] was 35.9 µM.

Turning to `O=C(CSc1nccc(=O)[nH]1)c1ccc(O)c(F)c1`, the Activity in [1] is under 80%. Further, the IC50 in [2] was 21.6 µM.

Consider `Cc1cc(=O)[nH]c(SCC(=O)c2cc(Cl)c(O)c(Cl)c2)n1`, for which the Activity in test [1] is under 80%. For the same compound, the IC50 in test [2] amounted to 13.4 µM.

`Cc1cc(=O)[nH]c(SCC(=O)c2ccc(O)c3ccccc23)n1`: the Activity in test [1] was under 80%. For the same compound, the IC50 in [2] was 3.3 µM.

For the compound `O=C(CSc1nccc(=O)[nH]1)c1cccc2ccccc12`, the inhibition entry in [3] and in [5] was “inactive” throughout. The IC50 was determined as 366 µM in the test on MC-38 [4]; 7.3 µM in [2]; 352 µM in the test on CT26 [6]; 356 µM with CT26 [7]; 191 µM with MC-38 [9]. Also, the outcome with MC-38 [11] was Active. The Activity in the test with Mus musculus turned out to be 33%. For the same compound, the inhibition entry in the test with MC38 and in the test with CT26 [8] was “Active” each time.
